A short description of series [1]: Selectivity index, ratio of IC50 for mouse J774.1 cells to IC50 for chloroquine-sensitive ring-stage Plasmodium falciparum 3D7. Type of series: toxicity. The conditions noted are these: read-out: Ratio IC50.
A short description of series [2]: Cytotoxicity against mouse J774.1 cells after 24 hrs by AlamarBlue based cytotoxicity assay. In kind it is cell-based. The conditions noted are these: J774.1, 24 h. In short, it runs like this: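 Compounds dissolved in DMSO and serially diluted. Cells incubated with them at 37 °C, 5% CO2 for 24 h. AlamarBlue solution then added and plates incubated for a further 24 and 48 h.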
(In general: The colour change of resazurin is a common sign of viable cells or microbes.)

Series [3] has as its system Plasmodium falciparum. As to the kind of experiment: Antimalarial activity against chloroquine-resistant Plasmodium falciparum Dd2 assessed as parasite viability after 72 hrs by malstat assay. In kind it is functional, organism-based. The settings on record: Dd2, 72 h.
The nature of series [4]: Selectivity index, ratio of IC50 for mouse J774.1 cells to IC50 for ring-stage Plasmodium falciparum Dd2. The settings on record: read-out: Ratio IC50. Type of series: toxicity.
Series [5] deals with Plasmodium falciparum. The series can be described thus: Antimalarial activity against chloroquine-sensitive ring-stage Plasmodium falciparum 3D7 assessed as parasite viability after 72 hrs by malstat assay. Type of series: functional, organism-based. The conditions noted are these: 3D7, 72 h. In short, it runs like this: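 P. falciparum 3D7: synchronized ring stages plated at 1% parasitemia with compounds dissolved in DMSO; 0.5% DMSO as negative control. Cultured in triplicate for 72 h, then viability read by Malstat assay (parasite lactate dehydrogenase activity). Each compound tested twice; IC50 and standard deviation calculated.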

A short description of series [6]: Inhibition of beta-hematin formation. In kind it is physicochemical. In short, it runs like this:
(§1)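 Heme–pyridine complex absorbance, which obeys Lambert–Beer's law, used to quantify free heme in heme/hemozoin mixtures and so judge inhibition of β-hematin formation. Chloroquine served as positive control and DMSO as negative control.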

Series [7] in a line: Inhibition of beta-hematin formation in acetate solution at pH 4.5 measured after 60 mins by pyridine-based spectrophotometric assay. In kind it is physicochemical. In short, it runs like this:
as §1

Series [8] can be described thus: Reversible inhibition of recombinant Plasmodium falciparum falcipain 2 assessed as hydrolysis of Cbz-Phe-Arg-AMC measured after 10 mins by spectrofluorometric method. In short, it runs like this:
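Substrate added to buffer containing falcipain-2 and a range of inhibitor concentrations. Fluorescence (ex 380, em 460 nm) followed over 10 min, in duplicate. Slopes (ΔF/min) of the progress curves plotted against inhibitor concentration; IC50 obtained by nonlinear regression.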

The test system of series [9] is Plasmodium falciparum. The series can be described thus: Inhibition of recombinant Plasmodium falciparum falcipain 2 assessed as hydrolysis of Cbz-Phe-Arg-AMC measured after 5 mins at 20 uM by spectrofluorometric method. In short, it runs like this: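 Recombinant falcipain-2 with Cbz-Phe-Arg-AMC substrate in 50 mM sodium acetate, pH 5.5, with 5 mM EDTA and 200 mM NaCl. Released AMC read by fluorescence (ex 380 nm, em 460 nm). Single-concentration screen; compounds giving over 35% inhibition went on to kinetic assays. Run twice.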

This note sets out measurements from ChEMBL document CHEMBL3813673, “Bistacrine derivatives as new potent antimalarials” (Bioorg Med Chem, 2016).

Take `c1ccc2c(NCCCCCCCNc3c4c(nc5ccccc35)CCCC4)c3c(nc2c1)CCCC3`: the figures for the selectivity ratio in series [1] and in series [4] were 27.1 and 8.64, respectively. For the same compound, the results for the IC50 (in [2]; in the series on Plasmodium falciparum [3]; in the series with Plasmodium falciparum [5]) were 1.9 µM, 0.22 µM and 0.07 µM, respectively.

Consider `CC1(C)CCc2c(nc3ccc([N+](=O)[O-])cc3c2NCCCCCCNc2c3c(nc4ccc([N+](=O)[O-])cc24)CC(C)(C)CC3)C1`, for which the selectivity ratio in series [1] is 198. Besides, the IC50 in series [2] amounted to 7.9 µM; with Plasmodium falciparum [5], 0.04 µM.

For the compound `CCN(CC)CCCC(C)Nc1ccnc2cc(Cl)ccc12` (stereo unspecified) [CHLOROQUINE], the IC50 in series [2] came to 18.4 µM; in series [6], 3.01 equiv; in [7], 1.91 equiv.

On to `Nc1c2c(nc3ccccc13)CCCC2` [TACRINE], for which the IC50 in series [2] is more than 100 µM; in the series on Plasmodium falciparum [5], 12.5 µM.

As for `CC1(C)CCc2c(nc3ccccc3c2NCCCCCCNc2c3c(nc4ccccc24)CC(C)(C)CC3)C1`, the selectivity ratio in series [1] is 60. For the same compound, the results for the IC50 (in [2]; in the series on Plasmodium falciparum [5]) were 1.8 µM and 0.03 µM, respectively.

Regarding `Cc1ccc2nc3c(c(N)c2c1)CCCC3`, the IC50 in series [2] came to 44.3 µM; in the series with Plasmodium falciparum [5], 2.04 µM.

In the case of `c1ccc2c(NCCCCCNc3c4c(nc5ccccc35)CCCC4)c3c(nc2c1)CCCC3`, the selectivity ratio in series [1] is 2.86; in series [4], 3.27. For the same compound, the IC50 in [2] was 1.8 µM; in the series with Plasmodium falciparum [3], 0.55 µM; in the series on Plasmodium falciparum [5] it was 0.63 µM.

Regarding `CC1(C)CCc2c(nc3cc(Cl)ccc3c2NCCCCCCNc2c3c(nc4cc(Cl)ccc24)CC(C)(C)CC3)C1`, the selectivity ratio in series [1] came out at 50. In addition, the IC50 in [2] was 1.5 µM; in the series with Plasmodium falciparum [5] it was 0.03 µM.

As for `CC1CCc2c(nc3cc(Cl)ccc3c2NCCCCCCNc2c3c(nc4cc(Cl)ccc24)CC(C)CC3)C1` (stereo unspecified), the selectivity ratio in series [1] is 30. Further, the IC50 came to 1.5 µM in [2] and 0.05 µM in the series with Plasmodium falciparum [5].

`c1ccc2c(NCCCCCCCCNc3c4c(nc5ccccc35)CCCC4)c3c(nc2c1)CCCC3`: the values for the selectivity ratio in series [1] and in series [4] were 17.3 and 6.33, respectively. In addition, the IC50 in series [8] is 17.1 µM; in series [2] it was 1.9 µM; in the series with Plasmodium falciparum [3], 0.3 µM; in the series with Plasmodium falciparum [5], 0.11 µM. The inhibition in the series with Plasmodium falciparum [9] was 34.4%.

On to `c1ccc2c(NCCCCCCCCCCNc3c4c(nc5ccccc35)CCCC4)c3c(nc2c1)CCCC3`, for which the results for the selectivity ratio in [1] and in [4] were 16.4 and 12.9, respectively. Further, the IC50 in series [2] turned out to be 1.8 µM; in the series with Plasmodium falciparum [3], 0.14 µM; in the series on Plasmodium falciparum [5], 0.11 µM.

In the case of `Nc1c2c(nc3ccc([N+](=O)[O-])cc13)CCCC2`, the IC50 in series [2] turned out to be 44.6 µM; with Plasmodium falciparum [5], 3.23 µM.

Take `CCCC1CCc2nc3ccc(Cl)cc3c(N)c2C1` (stereo unspecified): the IC50 was found to be 8.4 µM in series [2] and 0.21 µM in the series on Plasmodium falciparum [5].

`COc1ccc2nc3c(c(NCCCCCCCCCNc4c5c(nc6ccc(OC)cc46)CCCC5)c2c1)CCCC3`: the selectivity ratio in series [1] was 15. The IC50 in [8] was 14.9 µM; in [2] it was 1.7 µM; in the series on Plasmodium falciparum [3], 0.16 µM; in the series with Plasmodium falciparum [5], 0.11 µM. In the series on Plasmodium falciparum [9], the inhibition stood at 62.2%.

For `Nc1c2c(nc3ccc(Cl)cc13)CCCC2`, the results for the IC50 (in series [2]; with Plasmodium falciparum [5]) were 43.2 µM and 4.02 µM, respectively.

Consider `Clc1ccc2c(NCCCCCCNc3c4c(nc5cc(Cl)ccc35)CCCC4)c3c(nc2c1)CCCC3`, for which the selectivity ratio in [1] worked out at 90. Besides, the IC50 in [8] came to 17.3 µM; in series [2], 1.8 µM; in the series on Plasmodium falciparum [5] it was 0.02 µM. The inhibition in the series with Plasmodium falciparum [9] came out at 36.9%.

`CCOC1CCc2nc3cc(Cl)ccc3c(NCCCCCCCCCNc3c4c(nc5cc(Cl)ccc35)CCC(OCC)C4)c2C1` (stereo unspecified): the selectivity ratio in [1] came out at 9. For the same compound, the IC50 in [2] stood at 1.74 µM; in the series with Plasmodium falciparum [3] it was 0.16 µM; with Plasmodium falciparum [5], 0.2 µM. Besides, the inhibition in the series with Plasmodium falciparum [9] is 25%.

With `c1ccc2c(NCCCCCCNc3c4c(nc5ccccc35)CCCC4)c3c(nc2c1)CCCC3`, the selectivity ratio in [1] was 29.7. The IC50 was found to be 2.97 µM in [2] and 0.1 µM in the series with Plasmodium falciparum [5].

On to `CC1CCc2c(nc3ccc([N+](=O)[O-])cc3c2NCCCCCCNc2c3c(nc4ccc([N+](=O)[O-])cc24)CC(C)CC3)C1` (stereo unspecified), for which the selectivity ratio in [1] worked out at 1250. Besides, the values for the IC50 (in series [8]; in series [2]; in the series with Plasmodium falciparum [5]) were 5.2 µM, 25 µM and 0.02 µM, respectively. Moreover, the inhibition with Plasmodium falciparum [9] is 56.7%.

On to `CCCC1CCc2nc3ccccc3c(N)c2C1` (stereo unspecified), for which the IC50 in series [2] worked out at 43 µM; with Plasmodium falciparum [5] it was 1.52 µM.

With `CC1CCc2nc3cc(Cl)ccc3c(NCCCCCCNc3c4c(nc5cc(Cl)ccc35)CCC(C)C4)c2C1` (stereo unspecified), the selectivity ratio in [1] was determined as 260. The IC50 came to 7.8 µM in series [2] and 0.03 µM in the series on Plasmodium falciparum [5].

By inhibition is commonly meant the share of the control response that was lost under treatment.
